Molecules are shown by their SMILES. Active and inactive are the calls of the source. No cut-off for these calls is given here.

In general, inhibition refers to the drop in the measured response relative to a control, in per cent. Usually IC50 stands for the concentration that gives 50% inhibition.

Assay [1] deals with T1, Protein arginine N-methyltransferase 1 (Homo sapiens, UniProt Q99873). As to the kind of experiment: Displacement of [3H]-SAM from recombinant His6-tagged PRMT1 (unknown origin) expressed in Escherichia coli BL21(DE3) at 10 uM incubated for 5 mins prior to H4(1 to 20)-BTN peptide addition measured after 8 mins by scintillation proximity assay. In short, it runs like this: (§1)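 His6-PRMT1 (0.02 µM) was purified from E. coli BL21(DE3) on Ni-NTA. It was preincubated 5 min with compound (10, 30 or 90 µM) and [3H]SAM (0.5 µM) in 50 mM HEPES pH 8.0, 1 mM EDTA, 50 mM NaCl, 0.5 mM DTT at ~25 °C. Biotinylated H4(1–20) peptide (1 µM) was added and the reaction run 8 min. It was quenched with isopropanol and read with streptavidin SPA beads. % inhibition was taken against water (full activity) and no-peptide blanks.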
In general terms: Displacement assays read how much labelled ligand stays bound in the presence of the test substance.
Target sequence in this assay (Q99873 whole entry, looked up): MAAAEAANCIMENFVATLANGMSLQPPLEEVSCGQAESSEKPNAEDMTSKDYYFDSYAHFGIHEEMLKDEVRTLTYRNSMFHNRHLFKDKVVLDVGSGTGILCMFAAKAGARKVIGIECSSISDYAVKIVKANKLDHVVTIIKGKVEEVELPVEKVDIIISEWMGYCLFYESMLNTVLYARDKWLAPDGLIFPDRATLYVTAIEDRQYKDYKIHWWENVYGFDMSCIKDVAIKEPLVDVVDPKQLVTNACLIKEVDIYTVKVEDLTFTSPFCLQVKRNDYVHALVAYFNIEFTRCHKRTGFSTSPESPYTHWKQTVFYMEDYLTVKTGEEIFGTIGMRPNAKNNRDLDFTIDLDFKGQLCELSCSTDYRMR

The target in assay [2] is T1, Protein arginine N-methyltransferase 1. The experiment in a line: Displacement of [3H]-SAM from recombinant His6-tagged PRMT1 (unknown origin) expressed in Escherichia coli BL21(DE3) incubated for 5 mins prior to H4(1 to 20)-BTN peptide addition measured after 8 mins by scintillation proximity assay. An outline of the steps: (§2)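 Serial compound dilutions were tested in the same SPA format (His-tagged enzyme purified from E. coli BL21(DE3), 5 min preincubation, H4(1–20)-biotin substrate, 8 min reaction, ~25 °C, HEPES pH 8.0 buffer). [3H]SAM and peptide were set near their predetermined Km values for each enzyme. Remaining activity was fitted to a Hill-modified IC50 equation, giving IC50 and Hill coefficient.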
Target sequence in this assay (Q99873 whole entry): as the sequence (Q99873 whole entry, looked up) above

For assay [3] the target is unchanged. As to the kind of experiment: Displacement of [3H]-SAM from recombinant His6-tagged PRMT1 (unknown origin) expressed in Escherichia coli BL21(DE3) at 30 uM incubated for 5 mins prior to H4(1 to 20)-BTN peptide addition measured after 8 mins by scintillation proximity assay. In short, it runs like this:
as §1
Target sequence in this assay (Q99873 whole entry, looked up): as above

For assay [4] the target is unchanged. The experiment in a line: Displacement of [3H]-SAM from recombinant His6-tagged PRMT1 (unknown origin) expressed in Escherichia coli BL21(DE3) at 90 uM incubated for 5 mins prior to H4(1 to 20)-BTN peptide addition measured after 8 mins by scintillation proximity assay. In short, it runs like this:
as §1
Target sequence in this assay (Q99873 whole entry, looked up): as above

Assay [5] deals with Protein arginine N-methyltransferase 5 (Homo sapiens, UniProt O14744). As to the kind of experiment: Displacement of [3H]-SAM from recombinant His6-tagged PRMT5 (unknown origin) expressed in Escherichia coli BL21(DE3) incubated for 5 mins prior to H4(1 to 20)-BTN peptide addition measured after 8 mins by scintillation proximity assay. An outline of the steps:
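Recombinant His6-PRMT5 was purified on Ni-NTA after IPTG induction in E. coli BL21(DE3). [3H]SAM and H4(1–20)BTN were set near their predetermined Km. Serially diluted compound was preincubated 5 min before peptide addition, reacted 8 min, isopropanol-quenched, and read with streptavidin SPA beads. IC50 and nH came from a Hill fit.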

For assay [6], the target named is Protein arginine N-methyltransferase 8 (Homo sapiens, UniProt Q9NR22). As to the kind of experiment: Displacement of [3H]-SAM from recombinant His6-tagged PRMT8 (unknown origin) expressed in Escherichia coli BL21(DE3) incubated for 5 mins prior to H4(1 to 20)-BTN peptide addition measured after 8 mins by scintillation proximity assay. In short, it runs like this:
as §2

Protein arginine N-methyltransferase 8, sequence (Q9NR22 whole entry): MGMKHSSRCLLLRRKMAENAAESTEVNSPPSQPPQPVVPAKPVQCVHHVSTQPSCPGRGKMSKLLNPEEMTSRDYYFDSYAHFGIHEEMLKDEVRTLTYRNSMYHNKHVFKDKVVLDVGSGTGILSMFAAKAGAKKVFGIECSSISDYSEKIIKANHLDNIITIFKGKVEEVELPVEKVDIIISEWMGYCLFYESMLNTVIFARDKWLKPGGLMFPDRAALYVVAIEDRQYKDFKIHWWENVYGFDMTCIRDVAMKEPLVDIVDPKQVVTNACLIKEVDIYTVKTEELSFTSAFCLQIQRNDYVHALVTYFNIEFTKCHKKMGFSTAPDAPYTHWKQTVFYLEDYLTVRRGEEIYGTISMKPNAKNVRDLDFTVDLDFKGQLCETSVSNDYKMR
Protein arginine N-methyltransferase 5, sequence (O14744 whole entry): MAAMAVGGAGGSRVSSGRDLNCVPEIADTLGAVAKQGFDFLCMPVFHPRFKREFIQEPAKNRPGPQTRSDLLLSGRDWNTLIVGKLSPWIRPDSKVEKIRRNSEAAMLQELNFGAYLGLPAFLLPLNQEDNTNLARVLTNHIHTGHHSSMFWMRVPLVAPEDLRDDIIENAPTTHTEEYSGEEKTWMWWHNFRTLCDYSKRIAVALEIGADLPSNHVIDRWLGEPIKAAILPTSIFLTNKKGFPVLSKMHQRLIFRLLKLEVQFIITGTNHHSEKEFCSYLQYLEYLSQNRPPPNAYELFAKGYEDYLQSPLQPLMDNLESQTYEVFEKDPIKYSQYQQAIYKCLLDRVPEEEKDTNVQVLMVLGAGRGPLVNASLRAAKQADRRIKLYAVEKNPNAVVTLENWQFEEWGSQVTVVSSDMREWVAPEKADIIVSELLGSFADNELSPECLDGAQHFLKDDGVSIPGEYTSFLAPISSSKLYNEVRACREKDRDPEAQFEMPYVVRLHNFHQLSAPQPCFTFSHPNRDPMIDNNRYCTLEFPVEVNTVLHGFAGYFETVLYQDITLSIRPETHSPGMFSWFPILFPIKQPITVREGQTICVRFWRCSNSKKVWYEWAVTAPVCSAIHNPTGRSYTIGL

Consider `CCN1/C(=C/C(C)=C/c2sc3c4ccccc4ccc3[n+]2CC)Sc2c1ccc1ccccc21`, for which the inhibition in assay [1] stood at 92%. Further, in assay [2], the concentration for half-maximal inhibition (IC50) stood at 2370 nM.
With `CCCCN1/C(=C/C=C/C2=[N+](CCCC)c3ccc4ccccc4c3C2(C)C)C(C)(C)c2c1ccc1ccccc21`, the inhibition in assay [1] was 91%.
As for `CCCCN1/C(=C/C=C/C2=[N+](CCCC)c3ccc(Cl)cc3C2(C)C)C(C)(C)c2cc(Cl)ccc21`, the inhibition in assay [1] was 34%.
Consider `CC[N+]1=C(/C=C/C=C2/N(C)c3ccccc3C2(C)C)C(C)(C)c2ccccc21`, for which the inhibition entry in assay [1] is “inactive”. Besides, the inhibition in assay [3] was determined as 9%; in assay [4], 41%.
Turning to `CCCCN1/C(=C\C=C\C2=[N+](CCCC)c3ccc4ccccc4c3C2(C)C)C(C)(C)c2c1ccc1ccccc21`, the IC50 in assay [2] amounted to 2560 nM.
As to `CCCC[N+]1=C(/C=C/C=C2/N(C)c3ccccc3C2(C)C)C(C)(C)c2cc(Br)ccc21`, in assay [1], the inhibition is 36%.
As for `CCCCN1/C(=C/C=C/C2=[N+](CCCC)c3ccc(Br)cc3C2(C)C)C(C)(C)c2cc(Br)ccc21`, the inhibition in assay [1] worked out at 48%.
For the molecule `CC1(C)C(/C=C/C=C2/N(CCCc3ccccc3)c3ccc4ccccc4c3C2(C)C)=[N+](CCCc2ccccc2)c2ccc3ccccc3c21`, the inhibition in assay [1] amounted to 100%. Further, the IC50 in assay [2] is 610 nM; in assay [5] it was 1400 nM; in assay [6] it was 1740 nM.
Take `CCN1/C(=C/C=C/c2sc3cc(Br)ccc3[n+]2CC)Sc2cc(Br)ccc21`: in assay [1], the inhibition was found to be 88%. The concentration for half-maximal inhibition (IC50) in assay [2] worked out at 6430 nM.
`CCN1/C(=C/C=C/C2=[N+](CC)c3ccc4ccccc4c3C2(C)C)C(C)(C)c2c1ccc1ccccc21`: the inhibition in assay [1] worked out at 27%.
For the molecule `CCN1/C(=C/C=C/c2sc3ccccc3[n+]2CC)Sc2ccccc21`, in assay [1], the inhibition was 46%.
On to `CCCC[N+]1=C(C)C(C)(C)c2ccccc21`, for which the inhibition entry in assay [1], in assay [3] and in assay [4] was “inactive” throughout.
With `CN1/C(=C/C=C/C2=[N+](CCC[N+](C)(C)C)c3ccccc3C2(C)C)C(C)(C)c2ccccc21`, the inhibition in assay [1] was 2%.
Regarding `CCCC[N+]1=C(/C=C/C=C2/N(C)c3ccccc3C2(C)C)C(C)(C)c2ccccc21`, the inhibition is 8% in assay [1], 32% in assay [3] and 79% in assay [4].
As for `CCCCN1/C(=C/C(C)=C/c2sc3ccccc3[n+]2CCCC)Sc2ccccc21`, the inhibition in assay [1] was 77%.
Consider `CN1/C(=C/C=C/C2=[N+](CCCS(=O)(=O)[O-])c3ccccc3C2(C)C)C(C)(C)c2ccccc21`, for which the inhibition result in assay [1] is “inactive”.
In the case of `CC1(C)C(/C=C/C=C2/N(CCCc3ccccc3)c3ccccc3C2(C)C)=[N+](CCCc2ccccc2)c2ccccc21`, the inhibition in assay [1] amounted to 41%; in assay [3], 101%; in assay [4], 100%.
For `CCCCN1/C(=C/C=C/c2sc3ccccc3[n+]2CCCC)Sc2ccccc21`, the inhibition in assay [1] turned out to be 79%.
The same measure, in the same setting: the same measure for `CCN1/C(=C/C=C/C2=[N+](CC)c3ccc(Cl)cc3C2(C)C)C(C)(C)c2cc(Cl)ccc21`: 7%; for `CCCCN1/C(=C/C(/C=C/c2ccccc2)=C/c2sc3ccccc3[n+]2CCCC)Sc2ccccc21`: 48%.
`CCCCN1/C(=C/C=C/c2sc3cc(Br)ccc3[n+]2CCCC)Sc2cc(Br)ccc21`: the inhibition in assay [1] came to 93%. Further, in assay [2], the 50% inhibitory concentration (IC50) is 2670 nM.
As to `CC1(C)C(/C=C/C=C/C=C2/N(CCCc3ccccc3)c3ccc4ccccc4c3C2(C)C)=[N+](CCCc2ccccc2)c2ccc3ccccc3c21`, the inhibition in assay [1] is 70.2%. Further, the concentration for half-maximal inhibition (IC50) in assay [2] was 5760 nM.
On the same counts, the results for `CC1(C)C(/C=C/C=C2/N(CCCc3ccccc3)c3ccc(Br)cc3C2(C)C)=[N+](CCCc2ccccc2)c2ccc(Br)cc21` are 101% and 1250 nM.
The matching figures for `CC1(C)C(/C=C/C=C2/N(CCCc3ccccc3)c3ccc(Cl)cc3C2(C)C)=[N+](CCCc2ccccc2)c2ccc(Cl)cc21`: 100% and 1150 nM.
`CN1/C(=C/C=C/C2=[N+](CCCc3ccccc3)c3ccccc3C2(C)C)C(C)(C)c2ccccc21`: the values for the inhibition in assay [1], in assay [3] and in assay [4] were 35%, 96% and 101%, respectively.
As for `CCN1/C(=C\C=C\C2=[N+](CC)c3ccccc3C2(C)C)C(C)(C)c2ccccc21`, the inhibition in assay [1] is 4%; in assay [3], 42%; in assay [4], 60.6%.
On the same counts, the results for `CCCCN1/C(=C/C=C/C2=[N+](CCCC)c3ccccc3C2(C)C)C(C)(C)c2ccccc21` are “inactive”, 48% and 91%.
For the molecule `C(/C=C/c1sc2ccccc2[n+]1CCCc1ccccc1)=C1/Sc2ccccc2N1CCCc1ccccc1`, the inhibition in assay [1] worked out at 76%.
As for `CC1=[N+](CCCc2ccccc2)c2ccccc2C1(C)C`, the inhibition entry in assay [1] and in assay [3] was “inactive” each time. Further, the inhibition in assay [4] was 80%.
As for `CC[N+]1=C(C)C(C)(C)c2ccccc21`, the inhibition entry in assay [1], in assay [3] and in assay [4] was “inactive” throughout.
On to `CCN1/C(=C/C=C/c2sc3c4ccccc4ccc3[n+]2CC)Sc2c1ccc1ccccc21`, for which the inhibition in assay [1] came to 40%.
Turning to `CCCCN1/C(=C/C=C/c2sc3c4ccccc4ccc3[n+]2CCCC)Sc2c1ccc1ccccc21`, the inhibition in assay [1] was 99%. Also, in assay [2], the IC50 turned out to be 4000 nM.
As to `CCN1/C(=C/C=C(Cl)/C=C/C2=[N+](CC)c3ccc4ccccc4c3C2(C)C)C(C)(C)c2c1ccc1ccccc21`, the inhibition in assay [1] came out at 69%.
Same read-out and setting: the same measure for `CN1/C(=C/C=C/C2=[N+](CCC[N+](C)(C)C)c3ccc(S(=O)(=O)[O-])cc3C2(C)C)C(C)(C)c2ccccc21`: “inactive”.
`CC1(C)C(/C=C/C(Cl)=C/C=C2/N(CCCc3ccccc3)c3ccc4ccccc4c3C2(C)C)=[N+](CCCc2ccccc2)c2ccc3ccccc3c21`: the inhibition in assay [1] amounted to 96.3%. Also, in assay [2], the 50% inhibitory concentration (IC50) came out at 1810 nM.
Take `CCN1/C(=C/C=C/C2=[N+](CC)c3ccc(Br)cc3C2(C)C)C(C)(C)c2cc(Br)ccc21`: the inhibition in assay [1] worked out at 11%.
Regarding `CCN1/C(=C/C=C/C=C/C2=[N+](CC)c3ccc4ccccc4c3C2(C)C)C(C)(C)c2c1ccc1ccccc21`, in assay [1], the inhibition amounted to 89%. The IC50 in assay [2] came to 3390 nM.
